Screens as filed in PubChem.
This excerpt belongs to a sample that is enriched for hits.
GSH bead fluor – compound fluoresces at 488/530 nm on GSH beads; GSH beads flow cytometry, compound fluorescence 488/530 nm; stronger effect = higher value; fluorescence (KMESF) at 10 µM; 190,000 compounds, 0.25% hits; in the data active = fluorescence above about 89;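 also: glutathione beads carrying GST-tagged Bcl family fusion proteins plus one bare bead set; values are compound well signal with DMSO vehicle wells as background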
PKD1 kinase inh – PKD1 (human) kinase inhibition | PKD1 kinase fluorescence polarization assay | inhibition, % (test concentration not listed) | Q15139 | 200,000 compounds, 0.056% hits | AID 797
Target sequence (Q15139 whole entry, looked up): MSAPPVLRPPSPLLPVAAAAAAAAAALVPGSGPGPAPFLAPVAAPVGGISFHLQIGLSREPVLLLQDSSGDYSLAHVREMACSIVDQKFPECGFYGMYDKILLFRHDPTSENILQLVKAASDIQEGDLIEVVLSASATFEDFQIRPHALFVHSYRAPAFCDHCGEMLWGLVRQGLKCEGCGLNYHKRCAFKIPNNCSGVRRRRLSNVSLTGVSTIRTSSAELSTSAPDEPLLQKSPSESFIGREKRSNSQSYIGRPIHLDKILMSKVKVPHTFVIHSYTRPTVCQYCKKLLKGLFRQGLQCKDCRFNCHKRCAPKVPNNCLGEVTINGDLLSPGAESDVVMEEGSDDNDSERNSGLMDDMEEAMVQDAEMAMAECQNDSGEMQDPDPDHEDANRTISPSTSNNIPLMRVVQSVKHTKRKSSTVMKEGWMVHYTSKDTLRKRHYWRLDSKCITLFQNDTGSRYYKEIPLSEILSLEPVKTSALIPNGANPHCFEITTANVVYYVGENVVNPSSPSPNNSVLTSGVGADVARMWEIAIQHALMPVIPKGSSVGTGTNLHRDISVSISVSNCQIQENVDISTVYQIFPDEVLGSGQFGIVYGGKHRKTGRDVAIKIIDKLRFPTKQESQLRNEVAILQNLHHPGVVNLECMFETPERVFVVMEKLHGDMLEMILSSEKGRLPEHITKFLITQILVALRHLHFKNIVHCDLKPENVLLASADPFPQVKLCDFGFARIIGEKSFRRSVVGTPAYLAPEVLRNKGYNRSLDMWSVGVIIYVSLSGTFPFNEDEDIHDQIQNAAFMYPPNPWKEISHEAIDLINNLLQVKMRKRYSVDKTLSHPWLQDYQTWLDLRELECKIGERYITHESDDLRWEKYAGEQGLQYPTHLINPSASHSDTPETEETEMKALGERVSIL
L major viab – Leishmania major promastigote growth inhibition. 200,000 compounds, 9% hits. Leishmania major promastigotes, resazurin fluorescence viability. inhibition, % at 10 µM;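 also: promastigotes grown with compound for 44 hours at 28 °C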
ABCG2 block – blocks JC-1 efflux by human ABCG2 transporter | Q9UNQ0 | IgMXP3 cells, flow cytometry | inhibition, % at 6.6 µM | 190,000 compounds, 0.1% hits;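 active = inhibition above 80%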;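 also: 0% = DMSO and 100% = nicardipine control wells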
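Assay system – ABCG2 IgMXP3 and barcoded ABCB1 CCRF-Adr cell mix · Input – 3 million cells/mL in well · Reagent – JC-1 fluorescent substrate · Compound – single test compound dose, 6.6 µM final · Timing – 10 min exposure at 25 °C with rotation, no wash · Detection – flow cytometry of retained JC-1 fluorescence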
Avidin bead fluor – avidin bead compound fluorescence profile; Avidin beads, compound fluorescence 488/530 nm, flow cytometry; stronger effect = higher value; 220,000 compounds, 0.38% hits; AID 1775; fluorescence (KMESF) at 10 µM; in the data active = fluorescence above about 47
ABCB1 inh – blocks JC-1 efflux by human ABCB1 transporter; CCRF-Adr cells, flow cytometry; P08183; 190,000 compounds, 0.067% hits; inhibition, % at 6.6 µM; in the data active = inhibition above about 40%;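 also: 0% = vehicle and 100% = reference inhibitor; higher value means more JC-1 retained so stronger ABCB1 efflux block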
Active calls of the source: *; · = no result given. Rule as the data show it, unless noted: active = inhibition above about 50%; inactive = the rest.

SMILES	GSH bead fluor	PKD1 kinase inh	L major viab	ABCG2 block	Avidin bead fluor	ABCB1 inh
O=C(O)CCC(=O)Nc1cc(C(F)(F)F)cc(C(F)(F)F)c1	·	·	·	·	3	·
CCOC(=O)C1(Cc2ccccc2C(F)(F)F)CCN(Cc2ccon2)CC1	·	·	·	·	6	·
COc1cccc(N2CCN(CC(=O)Nc3ccc(SC(F)F)cc3)CC2)c1	12	-2.1	-10.3	11.9	10	0.5
Cc1cccc(Nc2nnc(SCC(=O)NCc3cccs3)s2)c1C	9	-10.4	58.1*	-4.9	13	0.2
O=C(c1ccco1)c1coc2c1cc(O)c1ccccc12	23	-2.0	-9.2	-0.1	6	-0.2
COc1ccc(C2C(C#N)=C(N)OC3=C2C(=O)CC(C)(C)C3)cc1OC (centres undefined)	16	5.0	-0.8	-0.5	12	-0.4
COc1ccc(CNC(=O)NC2CCCCC2)cc1	36	-16.8	12.1	23.0	11	0.5
Cc1ccc(NC(=O)CSc2nn(-c3ccc(Cl)cc3)c(=S)s2)cc1S(=O)(=O)N(C)C	5	-3.5	97.2*	-11.8	8	-0.9
CCCCCn1c(N2CCC(Cc3ccccc3)CC2)nc2c1c(=O)[nH]c(=O)n2C	·	-10.4	98.9*	·	·	·
O=C(NCc1cccnc1)c1cccc(NC(=O)c2ccco2)c1	24	-3.4	77.5*	3.1	36	0.1
Cc1cc(C)c(C)c(S(=O)(=O)N2CCN(CC(=O)c3c(N)n(Cc4ccccc4)c(=O)n(C)c3=O)CC2)c1C	10	-0.7	99.3*	17.8	12	2.5
C=CCn1c(SCC(=O)NC2CCCc3ccccc32)nnc1-c1ccncc1 (centres undefined)	11	6.2	44.8	47.5	13	1.9
COc1ccc(NCc2nc3ccccc3n2CCOc2ccc(C)cc2)cc1	12	-6.8	90.6*	24.7	3	5.1
CCC(c1nnnn1CCc1ccccc1)N(Cc1ccco1)Cc1cc2cc(C)cc(C)c2[nH]c1=O (centres undefined)	33	0.8	89.7*	7.1	16	1.3
CC(NC(N)=O)C(=O)Nc1ccc(Cl)c(S(=O)(=O)Nc2ccc(Br)cc2)c1 (centres undefined)	16	-9.5	-8.1	-0.6	25	0.1
CCC(c1nnnn1CCc1ccccc1)N(Cc1ccco1)Cc1cc2c(C)ccc(C)c2[nH]c1=O (centres undefined)	16	-7.4	87.0*	1.0	9	1.5
CCOC(=O)c1ccc2c(c1)NCc1cccc(OC)c1O2	·	·	·	·	5	·
COc1ccc(Cc2nc(-c3ccc(Cl)cc3)no2)cc1	33	6.7	-3.7	4.5	12	1.2
Brc1ccc2ncc(Br)cc2c1	9	-8.9	18.5	-2.5	15	-0.4
CCC(C)(C)NC(=O)/C=C/c1cnc2ccccc2n1	5	-9.6	51.9*	27.9	14	0.5
O=[N+]([O-])c1ccc(N2CCCCC2)cc1NCCOc1ccccc1	6	1.9	69.2*	57.2	8	2.8
CCOC(=O)c1cc(-c2ccccc2)n(CC(=O)Nc2cc(OC)cc(OC)c2)c1C	4	-8.5	95.7*	28.2	17	1.6
Cc1ccc(S(=O)(=O)N2CCc3ccccc3C2CN2C(=O)c3ccccc3C2=O)cc1 (centres undefined)	21	-14.8	5.4	24.4	30	2.7
O=C(CN1CCN(c2ccccn2)CC1)N1c2ccccc2Sc2ccc(C(F)(F)F)cc21	25	6.6	68.0*	4.0	19	3.7
Cc1cc2c3c(c1C)C1(C(=O)N3C(C)(C)CC2C)C(C#N)=C(N)Oc2cc(O)ccc21 (centres undefined)	32	4.6	69.8*	1.6	6	0.5
SMILES	GSH bead fluor	PKD1 kinase inh	L major viab	ABCG2 block	Avidin bead fluor	ABCB1 inh
OC(COc1ccc2cc(Br)ccc2c1)CN1CCOCC1 (centres undefined)	19	-5.7	59.8*	0.8	·	0.0
CCn1c(NCc2ccco2)nc2ccccc21	25	-1.8	0.3	18.2	9	-0.1
CNC(=S)Nc1ccc(N2CCN(c3ccc(C(F)(F)F)cn3)CC2)nc1	·	·	·	·	6	·
CCOC(=O)C1(Cc2ccccc2C(F)(F)F)CCN(C(C)CSC)CC1 (centres undefined)	11	-0.1	75.6*	1.3	10	0.7
COC(=O)Cn1c(C)c(C#N)c2ccccc21	30	-2.1	-1.5	1.6	5	-0.4
Cc1c(C(=O)N(Cc2ccc(N(C)C)cc2)C2CCS(=O)(=O)C2)oc2ccccc12 (centres undefined)	·	·	·	·	3	·
CC(C)(CNC(=O)/C=C/c1ccc(F)cc1)CNC(=O)/C=C/c1ccc(F)cc1	12	-7.1	13.5	46.5	12	1.6
COCCCNC(=O)/C(C#N)=C/c1cccc(NC(=O)c2ccccc2Cl)c1	17	0.4	75.0*	9.0	15	1.0
CCc1nc2ccc(C)cc2c(C(=O)NC2CCCCC2C)c1C (centres undefined)	10	-10.3	3.8	0.9	10	0.7
NC(=O)c1oc2ccccc2c1NC(=O)c1ccccc1	259*	1.2	-7.5	1.8	7	0.2
CC1(C)CC(N2CCCC2)=CC(=[N+]2CCCC2)C1	17	-0.7	99.3*	2.6	5	0.4
O=C(CSc1nnc(-c2ccc(Cl)cc2)n1Cc1ccco1)c1cccs1	12	-6.2	80.1*	1.6	8	0.5
O=C(CSc1nnc2ccccn12)Nc1ccc2c(c1)OCCO2	11	2.4	-0.4	6.1	9	-0.4
COc1ccc(C(=O)NCC(=O)NCC2COc3ccccc3O2)cc1 (centres undefined)	17	0.0	4.3	1.1	29	0.1
COc1ccccc1/C=C/[C@@H]1C[C@H]2CN(Cc3cccc(Cl)c3)C(=O)[C@]23CCCN13	10	7.0	4.0	1.2	10	1.2
COCCCNC(=O)/C(C#N)=C/c1ccc(F)cc1	12	-0.8	42.7	4.6	11	0.0
CCC(=O)Nc1cc(OC)c(NC(=O)c2ccccc2)cc1OC	42	-2.3	77.0*	1.1	7	0.2
CCOc1ccc(-n2c(SCc3cc(=O)oc4cc(C)ccc34)nnc2-c2cccnc2)cc1	12	-5.8	18.6	-6.4	4	-0.9
COc1ccccc1-c1nnc(NC(=O)c2ccc(S(=O)(=O)N(C)Cc3ccccc3)cc2)o1	19	-0.2	97.4*	-2.3	34	-0.8
CCC(C)N(C(=O)COc1ccc(NC(C)=O)cc1)C1CCS(=O)(=O)C1 (centres undefined)	12	-5.0	2.1	-0.5	10	-0.2
c1ccc(CNCC2COc3ccccc3O2)cc1 (centres undefined)	12	-4.0	91.2*	4.1	21	1.5
CCOC(=O)C1CCCN(Cc2nc(N)nc(Nc3ccc(OC)cc3)n2)C1 (centres undefined)	35	-3.2	4.0	12.2	13	-0.5
O=C(Nc1ccc2c(c1)OCO2)NC1CCN(Cc2ccccc2)CC1	26	-8.2	77.9*	10.8	16	0.6
